Results taken from ChEMBL document CHEMBL1153905, “Functionalized 3-benzylidene-indolin-2-ones: inducers of NAD(P)H-quinone oxidoreductase 1 (NQO1) with antiproliferative activity” (Bioorg Med Chem, 2009).

What was measured:
[1] = Cytotoxicity against mouse Hepa-1c1c7 cells after 48 hrs by MTT assay; format: cell-based; details: hepa-1c1c7, 48 h
Procedure, shortened: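 Murine hepatoma cells in α-MEM with 10% heat- and charcoal-treated fetal calf serum, passages 6–17; MTT read-out as for the cancer lines but with 48 h compound exposure. Highest concentration tested 25 µM. IC50 from survival-versus-concentration curve; mean and SD, n = 3.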

CYP1A1 [2] = target: T1, CYP1A1 (Mus musculus, UniProt P00184); experiment: Induction of CYP1A1 activity in mouse Hepa-1c1c7 cells assessed as induction ratio at 0.1 uM after 48 hrs by EROD assay relative to control; format: ADME, cell-based
T1 sequence (P00184 whole entry): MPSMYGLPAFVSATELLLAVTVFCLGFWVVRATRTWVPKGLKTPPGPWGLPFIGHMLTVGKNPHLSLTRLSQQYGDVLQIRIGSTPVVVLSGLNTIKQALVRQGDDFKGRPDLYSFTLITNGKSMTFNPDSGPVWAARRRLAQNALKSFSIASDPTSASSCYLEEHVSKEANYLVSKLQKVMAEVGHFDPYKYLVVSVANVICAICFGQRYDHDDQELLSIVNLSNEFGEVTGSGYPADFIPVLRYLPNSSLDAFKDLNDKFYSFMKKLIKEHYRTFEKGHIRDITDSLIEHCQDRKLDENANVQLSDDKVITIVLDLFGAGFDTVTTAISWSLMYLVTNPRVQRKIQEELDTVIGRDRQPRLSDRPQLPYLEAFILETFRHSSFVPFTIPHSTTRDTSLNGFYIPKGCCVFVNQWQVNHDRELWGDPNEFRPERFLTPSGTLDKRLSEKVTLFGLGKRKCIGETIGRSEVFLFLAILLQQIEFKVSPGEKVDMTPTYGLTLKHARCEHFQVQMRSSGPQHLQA
Procedure, shortened: (§1)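 About 10,000 Hepa1c1c7 cells/well cultured 24 h, then compound (0.5% DMSO final) for 48 h, at roughly 4 × the concentration doubling NQO1 activity. After PBS wash, cells given 5 µM 7-ethoxyresorufin plus 2 mM salicylamide, 37 °C, 40 min; resorufin fluorescence ex 530/em 590 nm, corrected for compound fluorescence. Ratio = (treated − blank)/(DMSO control − blank); mean ± SD, n = 3.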

[3] = target: NAD(P)H dehydrogenase [quinone] 1 (Mus musculus) (UniProt Q64669); experiment: Induction of NQO1 activity in mouse Hepa-1c1c7 cells assessed as induction ratio at 0.1 uM after 48 hrs by MTT assay relative to control; format: cell-based
Procedure, shortened: (§2)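 Hepa1c1c7 cells, 10,000 per well, 24 h, were then treated 48 h (DMSO ≤0.5%). Digitonin/EDTA lysates were assayed for menadione-dependent MTT-formazan formation using a G6P/G6PDH NADPH-generating mix with FAD at pH 7.4. The reaction ran 5 min, was stopped with dicoumarol, and read at A590. Degree of induction = (A test − blank)/(A control − blank). Ratios were read off the induction–concentration plot at the EROD test concentration.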

[4] = target: NAD(P)H dehydrogenase [quinone] 1 (Mus musculus) (UniProt Q64669); experiment: Induction of NQO1 activity in mouse Hepa-1c1c7 cells assessed as induction ratio at 10 uM after 48 hrs by MTT assay relative to control; format: cell-based; procedure, shortened: as §2
CYP1A1 [5] = target: T1, CYP1A1; experiment: Induction of CYP1A1 activity in mouse Hepa-1c1c7 cells assessed as induction ratio at 10 uM after 48 hrs by EROD assay relative to control; format: ADME, cell-based; procedure, shortened: as §1
[6] = target: NAD(P)H dehydrogenase [quinone] 1 (Mus musculus) (UniProt Q64669); experiment: Induction of NQO1 activity in mouse Hepa-1c1c7 cells assessed as drug level required to double basal enzyme activity after 48 hrs by MTT assay; format: cell-based
Procedure, shortened: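 Hepa1c1c7 cells were grown in α-MEM with charcoal-treated FCS, 10,000 per well, 24 h. Compound was given 48 h (DMSO ≤0.5%) over a 10–100-fold range below cytotoxic levels, up to 25 µM. Cells were lysed with digitonin/EDTA. NQO1 was assayed by menadione-driven MTT reduction (G6P/G6PDH/NADP, FAD, Tris pH 7.4), quenched with dicoumarol, A590. CD is the concentration doubling basal activity, taken from the induction–concentration plot; mean ± SD, n = 3.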

CYP1A1 [7] = target: T1, CYP1A1; experiment: Induction of CYP1A1 activity in mouse Hepa-1c1c7 cells assessed as induction ratio at 1 uM after 48 hrs by EROD assay relative to control; format: ADME, cell-based; procedure, shortened: as §1
[8] = target: NAD(P)H dehydrogenase [quinone] 1 (Mus musculus) (UniProt Q64669); experiment: Induction of NQO1 activity in mouse Hepa-1c1c7 cells assessed as induction ratio at 1 uM after 48 hrs by MTT assay relative to control; format: cell-based; procedure, shortened: as §2
HCT-116 [9] = experiment: Cell cycle arrest in human HCT116 cells released from G2 block assessed as accumulation at sub G1 phase at 5 uM after 24 hrs by flow cytometry; format: functional
HCT-116 [10] = experiment: Antiproliferative activity against human HCT116 cells after 72 hrs by MTT assay; format: functional, cell-based; details: HCT-116, 72 h
Procedure, shortened: (§3)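 Cells seeded at 10,000 (MCF7), 4000 (HCT116) or 5000 (CCL186) per well and grown 24 h; MCF7 and CCL186 in EMEM with pyruvate, glutamine, 10% FBS; HCT116 in McCoy's 5A with 10% FBS. Compounds from DMSO stocks (≤1% DMSO final), 72 h exposure; MTT 0.5 mg/ml for 3 h, formazan in DMSO read at 590 nm. IC50 from sigmoidal survival curve, three separate occasions.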

[11] = Antiproliferative activity against human CCL186 cells after 72 hrs by MTT assay; format: cell-based; details: CCL186, 72 h; procedure, shortened: as §3
HCT-116 [12] = experiment: Cell cycle arrest in human HCT116 cells released from G2 block assessed as accumulation at G2/M phase at 5 uM after 24 hrs by flow cytometry; format: functional
HCT-116 [13] = experiment: Cell cycle arrest in human HCT116 cells released from G1 block assessed as accumulation at S phase at 5 uM after 24 hrs by flow cytometry; format: functional
MCF7 [14] = experiment: Selectivity ratio of IC50 for human CCL186 cells to IC50 for human MCF7 cells
Procedure, shortened: (§4)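 MTT assay. MCF7 and CCL186 cells were grown in EMEM/10% FBS, HCT116 in McCoy's 5A/10% FBS. Seeding was 10,000 (MCF7), 4000 (HCT116) and 5000 (CCL186) cells per well, 24 h. Compound exposure was 72 h, DMSO ≤1% final. MTT 0.5 mg/ml for 3 h, formazan dissolved in DMSO, A590. IC50 came from sigmoidal survival curves, with 3 separate occasions per concentration. Ratio = IC50 CCL186 / IC50 of the cancer line.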

[15] = Selectivity ratio of IC50 for human CCL186 cells to IC50 for human HCT116 cells; format: ADME, cell-based, HCT-116; details: CCL186 cells and HCT116 cells, read-out: Ratio IC50; procedure, shortened: as §4
HCT-116 [16] = experiment: Cell cycle arrest in human HCT116 cells released from G2 block assessed as accumulation at S phase at 5 uM after 24 hrs by flow cytometry; format: functional
[17] = target: NAD(P)H dehydrogenase [quinone] 1 (Mus musculus) (UniProt Q64669); experiment: Induction of NQO1 activity in mouse Hepa-1c1c7 cells assessed as induction ratio at 0.5 uM after 48 hrs by MTT assay relative to control; format: cell-based; procedure, shortened: as §2
HCT-116 [18] = experiment: Cell cycle arrest in human HCT116 cells released from G1 block assessed as accumulation at G2/M phase at 5 uM after 24 hrs by flow cytometry; format: functional
MCF7 [19] = experiment: Antiproliferative activity against human MCF7 cells after 72 hrs by MTT assay; format: functional, cell-based; details: MCF7, 72 h; procedure, shortened: as §3
HCT-116 [20] = experiment: Cell cycle arrest in human HCT116 cells released from G2 block assessed as accumulation at G1 phase at 5 uM after 24 hrs by flow cytometry; format: functional
HCT-116 [21] = experiment: Cell cycle arrest in human HCT116 cells released from G1 block assessed as accumulation at sub G1 phase at 5 uM after 24 hrs by flow cytometry; format: functional
HCT-116 [22] = experiment: Cell cycle arrest in human HCT116 cells released from G1 block assessed as accumulation at G1 phase at 5 uM after 24 hrs by flow cytometry; format: functional
CYP1A1 [23] = target: T1, CYP1A1; experiment: Induction of CYP1A1 activity in mouse Hepa-1c1c7 cells assessed as induction ratio at 0.5 uM after 48 hrs by EROD assay relative to control; format: ADME, cell-based; procedure, shortened: as §1
HCT-116 [24] = experiment: Cell cycle arrest in human HCT116 cells released from G1 block assessed as accumulation at S phase at 15 uM after 24 hrs by flow cytometry; format: functional
HCT-116 [25] = experiment: Cell cycle arrest in human HCT116 cells released from G2 block assessed as accumulation at S phase at 15 uM after 24 hrs by flow cytometry; format: functional
HCT-116 [26] = experiment: Cell cycle arrest in human HCT116 cells released from G2 block assessed as accumulation at sub G1 phase at 15 uM after 24 hrs by flow cytometry; format: functional
HCT-116 [27] = experiment: Cell cycle arrest in human HCT116 cells released from G1 block assessed as accumulation at sub G1 phase at 15 uM after 24 hrs by flow cytometry; format: functional
[28] = target: NAD(P)H dehydrogenase [quinone] 1 (Mus musculus) (UniProt Q64669); experiment: Induction of NQO1 activity in mouse Hepa-1c1c7 cells assessed as induction ratio at 0.05 uM after 48 hrs by MTT assay relative to control; format: cell-based; procedure, shortened: as §2
HCT-116 [29] = experiment: Cell cycle arrest in human HCT116 cells released from G1 block assessed as accumulation at G1 phase at 15 uM after 24 hrs by flow cytometry; format: functional
CYP1A1 [30] = target: T1, CYP1A1; experiment: Induction of CYP1A1 activity in mouse Hepa-1c1c7 cells assessed as induction ratio at 0.05 uM after 48 hrs by EROD assay relative to control; format: ADME, cell-based; procedure, shortened: as §1
HCT-116 [31] = experiment: Cell cycle arrest in human HCT116 cells released from G2 block assessed as accumulation at G2/M phase at 15 uM after 24 hrs by flow cytometry; format: functional
HCT-116 [32] = experiment: Cell cycle arrest in human HCT116 cells released from G2 block assessed as accumulation at G1 phase at 15 uM after 24 hrs by flow cytometry; format: functional
HCT-116 [33] = experiment: Cell cycle arrest in human HCT116 cells released from G1 block assessed as accumulation at G2/M phase at 15 uM after 24 hrs by flow cytometry; format: functional

Sequence of NAD(P)H dehydrogenase [quinone] 1 (Mus musculus) (Q64669 whole entry): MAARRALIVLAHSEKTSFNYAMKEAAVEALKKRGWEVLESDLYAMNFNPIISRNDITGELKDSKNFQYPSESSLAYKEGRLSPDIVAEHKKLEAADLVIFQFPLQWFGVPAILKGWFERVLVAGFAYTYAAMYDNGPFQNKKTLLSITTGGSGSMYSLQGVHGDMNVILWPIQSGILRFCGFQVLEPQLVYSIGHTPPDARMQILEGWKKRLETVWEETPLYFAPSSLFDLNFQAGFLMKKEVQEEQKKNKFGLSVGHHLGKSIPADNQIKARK

COc1cccc(/C=C2/C(=O)Nc3cc(Cl)ccc32)c1
IC50 [1]: > 25 µM | fold induction at 48 h, 0.1 µM (CYP1A1 [2]): 1.51 | Ratio [3]: 2.56

O=C1Nc2ccccc2/C1=C\c1ccccn1
IC50 [1]: 19.9 µM | Ratio [4]: 3.92 | fold induction at 48 h, 10 µM (CYP1A1 [5]): 1.08

C[S+]([O-])CCCCN=C=S (centres undefined) [SULFORAPHANE]
CD [6]: 0.26 µM | fold induction at 48 h, 1 µM (CYP1A1 [7]): 0.92 | Ratio [8]: 3.89

O=C1Nc2ccccc2/C1=C1\C(=O)Nc2ccccc21 [ISOINDIGO]
IC50 [1]: > 25 µM | fold induction at 48 h, 0.1 µM (CYP1A1 [2]): 1.44 | Ratio [3]: 2.8

COc1ccc2c(c1)NC(=O)/C2=C/c1cccc(C(F)(F)F)c1
Activity (HCT-116 [9]): 20.69% | IC50 (HCT-116 [10]): 1.9 µM | IC50 [11]: 5.4 µM | Activity (HCT-116 [12]): 31.58% | Activity (HCT-116 [13]): 19.12% | IC50 [1]: 2.6 µM | Ratio IC50 (MCF7 [14]): 2.8 | selectivity ratio [15]: 1.4 | Activity (HCT-116 [16]): 17.96% | Ratio [17]: 4.22 | Activity (HCT-116 [18]): 59.16% | IC50 (MCF7 [19]): 3.8 µM | Activity (HCT-116 [20]): 30.55% | Activity (HCT-116 [21]): 4.39% | Activity (HCT-116 [22]): 17.5% | fold induction at 48 h, 0.5 µM (CYP1A1 [23]): 1.36

O=C1Nc2cc(F)ccc2/C1=C\c1cccc(C(F)(F)F)c1
IC50 (HCT-116 [10]): 8.4 µM | IC50 [11]: 7.5 µM | Activity (HCT-116 [24]): 8.04% | IC50 [1]: 2.2 µM | Ratio IC50 (MCF7 [14]): 0.9 | Activity (HCT-116 [25]): 8.82% | Activity (HCT-116 [26]): 2.49% | Activity (HCT-116 [27]): 12.68% | selectivity ratio [15]: 0.8 | Ratio [28]: 3.31 | IC50 (MCF7 [19]): 8.9 µM | Activity (HCT-116 [29]): 64.93% | fold induction at 48 h, 0.05 µM (CYP1A1 [30]): 1.23 | Activity (HCT-116 [31]): 25% | Activity (HCT-116 [32]): 64.15% | Activity (HCT-116 [33]): 14.58%
